ChEMBL document CHEMBL2057099, “Synthesis of rocaglamide hydroxamates and related compounds as eukaryotic translation inhibitors: synthetic and biological studies” (J Med Chem, 2012)
The source made the active and inactive calls. No cut-off for these calls is given here.

Key:
[1] = target: T1, Eukaryotic initiation factor 4A-I (Homo sapiens, UniProt P60842); experiment: Inhibition of eIF4A1-mediated protein synthesis in human HeLA cells assessed as inhibition of [35S]Met incorporation by scintillation counting; type: cell-based
T1 sequence (P60842 whole entry): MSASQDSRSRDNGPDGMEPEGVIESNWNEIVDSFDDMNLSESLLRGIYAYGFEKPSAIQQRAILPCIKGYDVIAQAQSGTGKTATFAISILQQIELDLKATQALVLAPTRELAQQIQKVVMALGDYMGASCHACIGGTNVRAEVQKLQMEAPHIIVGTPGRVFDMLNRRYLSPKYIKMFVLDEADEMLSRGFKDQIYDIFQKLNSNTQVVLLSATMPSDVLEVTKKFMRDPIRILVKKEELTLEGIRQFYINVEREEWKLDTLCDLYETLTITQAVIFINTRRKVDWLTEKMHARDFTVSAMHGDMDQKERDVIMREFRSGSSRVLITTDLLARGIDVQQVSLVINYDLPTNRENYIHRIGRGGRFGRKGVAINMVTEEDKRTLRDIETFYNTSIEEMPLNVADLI
How it was run: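 HeLa cells treated with compound or DMSO vehicle. Protein synthesis measured as 35S-Met incorporation, normalised to total protein content and expressed relative to the DMSO control. Values are the average of duplicates with the error of the mean.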

[2] = target: Eukaryotic initiation factor 4A-I (Oryctolagus cuniculus) (UniProt P29562); experiment: Inhibition of eIF4A1-mediated FF/HCV/Ren cap-dependent mRNA translation in rabbit reticulocyte lysate by reporter gene assay
Sequence of Eukaryotic initiation factor 4A-I (Oryctolagus cuniculus) (P29562 whole entry): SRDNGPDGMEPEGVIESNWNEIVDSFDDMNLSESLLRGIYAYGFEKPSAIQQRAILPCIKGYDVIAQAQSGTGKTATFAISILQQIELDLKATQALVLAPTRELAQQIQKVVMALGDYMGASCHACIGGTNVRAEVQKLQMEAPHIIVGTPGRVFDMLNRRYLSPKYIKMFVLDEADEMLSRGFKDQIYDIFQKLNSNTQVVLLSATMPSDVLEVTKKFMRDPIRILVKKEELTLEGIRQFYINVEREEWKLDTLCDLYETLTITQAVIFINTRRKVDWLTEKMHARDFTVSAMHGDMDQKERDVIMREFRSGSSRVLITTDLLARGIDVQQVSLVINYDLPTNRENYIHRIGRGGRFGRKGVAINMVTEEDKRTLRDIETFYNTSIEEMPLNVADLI

[3] = test system: Mus musculus; experiment: Hematotoxicity in C57Bl/6 mouse assessed as effect on CD4 T cells at 0.2 mg/kg, ip administered for 5 days measured 2 hrs post last dose by FACS analysis; type: organism-based, T-cell; set-up: dose 0.2 mg/kg, route intraperitoneal; conditions: in vivo
[4] = test system: Mus musculus; experiment: Hematotoxicity in C57Bl/6 mouse assessed as effect on […] T cells at 0.2 mg/kg, ip administered for 5 days measured 2 hrs post last dose by FACS analysis; type: organism-based, T-cell; set-up: dose 0.2 mg/kg, route intraperitoneal; conditions: in vivo
[5] = test system: Mus musculus; experiment: Hematotoxicity in C57Bl/6 mouse assessed as effect on Ly-6G myeloid cells at 0.2 mg/kg, ip administered for 5 days measured 2 hrs post last dose by FACS analysis; type: organism-based; set-up: dose 0.2 mg/kg, route intraperitoneal; conditions: in vivo
[6] = test system: Mus musculus; experiment: Hematotoxicity in C57Bl/6 mouse assessed as effect on B220 pre-B/B cells at 0.2 mg/kg, ip administered for 5 days measured 2 hrs post last dose by FACS analysis; type: organism-based; set-up: dose 0.2 mg/kg, route intraperitoneal; conditions: in vivo
[7] = Metabolic stability in mouse liver microsomes assessed as compound remaining after 1 hr; type: ADME, Microsome; conditions: read-out: Stability
How it was run: (§1)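 Incubation with human or murine liver microsomes, read as percent compound remaining after 1 h.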

[8] = Metabolic stability in human liver microsomes assessed as compound remaining after 1 hr; type: ADME, Microsome; conditions: read-out: Stability; how it was run: as §1
[9] = Metabolic stability in human plasma assessed as compound remaining after 3 hrs; type: ADME, cell-free; conditions: read-out: Stability
How it was run: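 Stability in human plasma measured as percent compound remaining after 3 h.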

[10] = Permeability of the compound by PAMPA assay at pH 7.4; type: ADME
[11] = Plasma protein binding in human after 4 hrs; type: ADME, cell-free; conditions: read-out: PPB (converted)
How it was run: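 Human plasma protein binding measured after 4 h exposure.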

[12] = Permeability of the compound by PAMPA assay at pH 6.2; type: ADME
[13] = Solubility of the compound at pH 7.4; type: physicochemical; conditions: buffer
How it was run: (§2)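 Solubility measured at pH 5.0, 6.2 and 7.4.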

[14] = Permeability of the compound by PAMPA assay at pH 5; type: ADME
[15] = Solubility of the compound at pH 6.2; type: physicochemical; conditions: buffer; how it was run: as §2
[16] = Solubility of the compound at pH 5; type: physicochemical; conditions: buffer; how it was run: as §2
[17] = test system: lymphoma; experiment: Potentiation of doxorubicin antitumor activity against mouse Eu-myc/myr-AKT lymphoma cells xenografted in C57Bl/6 mouse assessed as tumor-free survival at 0.2 mg/kg, ip administered daily for 5 days; type: functional, organism-based; set-up: dose 0.2 mg/kg
How it was run: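 C57Bl/6 mice, 6-8 weeks old, received 10^6 Eμ-myc/(myr)Akt lymphoma cells intravenously. Dosing began when tumours were palpable: test agent 0.2 mg/kg i.p. daily for 5 d in PEG 400/5.2% Tween 80, with doxorubicin 10 mg/kg given once on day 2. n=5 per group. Read-out was tumour-free survival (Kaplan-Meier).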

[18] = test system: BJAB; experiment: Cytotoxicity against human BJAB cells after 72 hrs by PI-staining based flow cytometric analysis; type: functional, cell-based
How it was run: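 BJAB cells exposed 72 h to a concentration series. Viability by propidium iodide staining and flow cytometry, plotted relative to vehicle (DMSO). Mean of three experiments.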

[19] = target: T1, Eukaryotic initiation factor 4A-I; experiment: Inhibition of eIF4A1-mediated protein synthesis in human BJAB cells assessed as inhibition of [35S]Met incorporation after 72 hr by scintillation counting; type: cell-based
How it was run: (§3)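 BJAB lymphoma cells exposed to compound for 1 h or 72 h. Protein synthesis measured as 35S-Met incorporation, normalised to total protein content and expressed relative to DMSO vehicle. Duplicates.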

[20] = target: T1, Eukaryotic initiation factor 4A-I; experiment: Inhibition of eIF4A1-mediated protein synthesis in human BJAB cells assessed as inhibition of [35S]Met incorporation after 1 hr by scintillation counting; type: cell-based; how it was run: as §3
[21] = target: T1, Eukaryotic initiation factor 4A-I; experiment: Inhibition of recombinant eIF4A1 assessed as depletion of eIF4A1/2 from eIF4F complex at 1 to 10 uM after 1 hr by Western blot analysis
How it was run: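 eIF4F complex isolated by m7GTP affinity purification. Eluates resolved on 10% SDS-PAGE, then Western blot for eIF4E and eIF4AI/II.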

[22] = target: T1, Eukaryotic initiation factor 4A-I; experiment: Inhibition of recombinant eIF4A1 assessed as eIF4A1/[32P]mRNA complex formation at 1 to 10 uM after 10 mins by scintillation counting in presence of hippuristanol
[23] = target: T1, Eukaryotic initiation factor 4A-I; experiment: Inhibition of recombinant eIF4A1 assessed as eIF4A1/[32P]mRNA complex formation after 10 mins by scintillation counting
How it was run: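 Binding of eIF4AI to radiolabelled RNA. Mean of three experiments with standard error of the mean.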

COc1ccc(C23Oc4cc(OC)cc(OC)c4C2(O)C(O)C(C(=O)NOCCO)C3c2ccccc2)cc1 (racemic)
inhibition [1]: Active | inhibition [2]: Active

CONC(=O)[C@H]1[C@@H](O)[C@@]2(O)c3c(OC)cc(OC)cc3O[C@@]2(c2ccc(OC)cc2)[C@@H]1c1ccccc1
Activity [3]: Non-toxic | Activity [4]: Non-toxic | Activity [5]: Non-toxic | Activity [6]: Non-toxic | remaining at 1 h [7]: > 95% | remaining at 1 h [8]: > 95% | remaining at 3 h [9]: 100% | permeability [10]: permeable | fraction unbound at 4 h [11]: 0.18 | permeability [12]: permeable | solubility [13]: > 150 mg/mL | permeability [14]: permeable | solubility [15]: > 150 mg/mL | solubility [16]: > 150 mg/mL | Activity [17]: Active | IC50 [18]: 1.5 nM | IC50 [19]: 0.5 nM | IC50 [20]: 20 nM | inhibition [21]: Active | inhibition [22]: inactive | inhibition [23]: Dose-dependent effect | inhibition [2]: Active

CONC(=O)C1C(O)C2(O)c3c(OC)cc(OC)cc3OC2(c2ccc(OC)cc2)C1c1ccccc1 (racemic)
inhibition [2]: Active

COc1ccc(C23Oc4cc(OC)cc(OC)c4C2(O)C(O)C(C(=O)NOCC2CC2)C3c2ccccc2)cc1 (racemic)
inhibition [2]: Active

COC(=O)[C@H]1[C@@H](O)[C@@]2(O)c3c(OC)cc(O[C@@H]4O[C@@H]([C@H](O)CO)CO[C@H]4OC)cc3O[C@@]2(c2ccc(OC)cc2)[C@@H]1c1ccccc1
Activity [17]: Active | inhibition [18]: Active | inhibition [19]: Active | inhibition [20]: Active | inhibition [21]: Active | inhibition [22]: inactive | inhibition [23]: Dose-dependent effect

COc1ccc(C23Oc4cc(OC)cc(OC)c4C2(O)C(O)C(C(=O)NOCCOCCOCCNC(C)=O)C3c2ccccc2)cc1 (racemic)
inhibition [1]: Active | inhibition [2]: Active

CONC(=O)[C@@H]1[C@H](O)[C@]2(O)c3c(OC)cc(OC)cc3O[C@]2(c2ccc(OC)cc2)[C@H]1c1ccccc1
inhibition [2]: inactive

COc1ccc([C@@]23Oc4cc(OC)cc(OC)c4[C@]2(O)[C@H](O)[C@H](C(=O)c2ccc(CO)o2)[C@H]3c2ccccc2)cc1
inhibition [2]: Active
